Assay results from ChEMBL document CHEMBL1141436, “Inhibitory effects of diterpenoid alkaloids on the growth of A172 human malignant cells” (J Nat Prod, 2007).
Converted amounts (≈) assume the structure as drawn.

What was measured:
[1] = Growth inhibition of human A172 cells after 6 days; assay type: functional, cell-based; details: a 172
[2] = Cytotoxicity against human A172 cells after 6 days; assay type: functional, cell-based, A 172
Summary of the method: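 A172 glioma cells in high-glucose DMEM with 10% heat-inactivated FBS and penicillin/streptomycin, seeded at 5 × 10^3 cells/mL (1 mL/well). After 24 h, alkaloids were added from fresh 1 mg/mL DMSO stocks (final DMSO ≤0.5%; controls DMSO-matched). Total cell number counted by particle counter after 6 days. IC50 (50% inhibition vs untreated) taken from dose–response curves; mean ± SD, ≥3 independent experiments.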

[3] = Homo sapiens, A 172, 144 h, read-out: IC50

| SMILES | relative cell growth [1] | IC50 ([2]; a 172) [µg/mL] | IC50 [2, 3] [µg/mL] |
| --- | --- | --- | --- |
| C=C1[C@H]2C[C@H]3C4N5C[C@]6(C)CCC[C@]47[C@H]([C@H]2OC(=O)c2ccccc2)C3(C[C@]5(OC(=O)c2ccccc2)[C@H]67)[C@@H]1O | 0.76 | 1.3 (≈ 2.42 µM) |  |
| C=C1[C@H]2C[C@H]3C4N5C[C@]6(C)CCC[C@]47[C@H]([C@H]2OC(=O)/C=C/c2ccccc2)C3(C[C@]5(O)[C@H]67)[C@@H]1O | 0.49 |  | 0.89 (≈ 1.94 µM) |
| C=C1[C@H]2C[C@H]3C4N5C[C@]6(C)CCC[C@]47[C@H]([C@H]2OC(=O)c2ccc(OC)cc2)C3(C[C@]5(O)[C@H]67)[C@@H]1O | 0.23 |  | 1.3 (≈ 2.8 µM) |
| C=C1[C@H]2C[C@H]3C4N5C[C@]6(C)CCC[C@]47[C@H]([C@H]2O)C3(C[C@]5(OC(=O)/C=C/c2ccccc2)[C@H]67)[C@@H]1O | 0.97 |  |  |
| C=C1[C@H]2C[C@H]3C4N5C[C@]6(C)CCC[C@]47[C@H]([C@H]2O)C3(C[C@]5(OC(=O)c2ccccc2)[C@H]67)[C@@H]1O | 0.93 |  |  |
| C=C1[C@H]2C[C@H]3C4N5C[C@]6(C)CCC[C@]47[C@H]([C@H]2O)C3(C[C@]5(OC(=O)c2ccc(OC)cc2)[C@H]67)[C@@H]1O | 0.99 |  |  |
| C=C1[C@H]2C[C@H]3C4N5C[C@]6(C)CCC[C@]47[C@H]([C@H]2OC(=O)c2cccc(C(F)(F)F)c2)C3(CC5[C@H]67)[C@@H]1O | 0.6 |  |  |
| C=C1[C@H]2C[C@H]3C4N(Cc5ccccc5)C[C@]5(C)CCC[C@]46[C@H]([C@H]2O)C3(CC(=O)[C@H]56)[C@@H]1OCc1ccccc1 (some centres not stated) | 1.04 |  | > 5 |
| C=C1[C@@H](O)[C@]23C[C@@H]1[C@@H](OC(=O)c1ccccc1)C[C@H]2[C@@]12C4C3C[C@@H]1[C@@](C)(CC[C@H]2O)CN4CC | 0.82 |  |  |
| C=C1[C@@H](O)[C@]23C[C@@H]1[C@@H](OC(=O)c1ccc(OC)cc1)C[C@H]2[C@@]12C4C3C[C@@H]1[C@@](C)(CC[C@H]2O)CN4CC | 0.84 |  |  |
| C=C1[C@@H](O)[C@]23C[C@@H]1[C@@H](OC(C)=O)C[C@H]2[C@@]12C4C3C[C@@H]1[C@@](C)(CC[C@H]2O)CN4CC | 0.66 |  | 5.6 (≈ 13.9 µM) |
| COC[C@]12CC[C@H](O)[C@]34C(NC1)[C@@](O)([C@@H](OC)[C@H]23)[C@@]1(O)C[C@H](OC)[C@H]2C[C@@H]4[C@@H]1[C@H]2OC | 0.93 |  |  |
| COC[C@]12CC[C@H]3OC1NC1[C@@]34[C@@H]3C[C@H]5[C@H](OC)[C@@H]3[C@](O)(C[C@@H]5OC)[C@]1(O)[C@@H](OC)[C@H]24 | 1.14 |  |  |
| C=C1[C@H]2C[C@H]3C4N5C[C@]6(C)CCC[C@]47[C@H]([C@H]2OC(=O)c2cccc(C(F)(F)F)c2)C3(C[C@]5(O)[C@H]67)[C@@H]1O | 0.58 |  |  |
| COC[C@]12CC[C@H]3OC1NC1[C@@]34[C@@H]3C[C@H]5[C@H](O)[C@@H]3[C@](O)(C[C@@H]5OC)[C@]1(O)[C@@H](OC)[C@H]24 | 1.04 |  |  |
| CCN1C[C@]2(COC)CC[C@H](OC)[C@]34C1[C@@](O)([C@@H](OC)[C@H]23)[C@@]1(O)C[C@H](OC)[C@H]2C[C@@H]4[C@@H]1[C@H]2OC(C)=O | 0.99 |  |  |
| C=C1[C@H]2C[C@H]3C4N5C[C@]6(C)CCC[C@]47[C@H]([C@H]2O)C3(C[C@]5(O)[C@H]67)[C@@H]1OC(=O)c1ccc(OC)c(OC)c1 | 0.97 |  | 2.9 (≈ 5.88 µM) |
| CCN1C[C@]2(COC)CC[C@H](O)[C@]34C1[C@@](O)([C@@H](OC)[C@H]23)[C@@]1(O)C[C@H](OC)[C@H]2C[C@@H]4[C@@H]1[C@H]2OC(C)=O | 1.11 |  |  |
| C=C1[C@H]2C[C@H]3C4N(Cc5ccccc5)C[C@]5(C)CCC[C@]46[C@H]([C@H]2O)C3(CC(=O)[C@H]56)[C@@H]1O (some centres not stated) | 1.01 |  |  |

| SMILES | relative cell growth [1] | IC50 ([2]; a 172) [µg/mL] | IC50 [2, 3] [µg/mL] |
| --- | --- | --- | --- |
| C=C1[C@H]2C[C@H]3C4N5C[C@]6(C)CCC[C@]47[C@H]([C@H]2O)C3(C[C@]5(OC(=O)c2ccc(OC)c(OC)c2)[C@H]67)[C@@H]1O | 0.84 |  | 3.7 (≈ 7.5 µM) |
| C=C1[C@H]2C[C@H]3C4N5C[C@]6(C)CCC[C@]47[C@H]([C@H]2O)C3(C[C@]5(OC(=O)c2cccc(C(F)(F)F)c2)[C@H]67)[C@@H]1O | 1.04 |  |  |
| COC[C@]12CC[C@H](O)[C@]34C(NC1)[C@@](O)([C@@H](OC)[C@H]23)[C@@]1(O)C[C@H](OC)[C@H]2C[C@@H]4[C@@H]1[C@H]2O | 0.9 |  |  |
| C=C1[C@H]2C[C@H]3C4N5C[C@]6(C)CCC[C@]47[C@H]([C@H]2O)C3(C[C@]5(OC(=O)c2ccc([N+](=O)[O-])cc2)[C@H]67)[C@@H]1O | 0.96 |  |  |
| C=C1[C@H]2C[C@H]3C4N5C[C@]6(C)CCC[C@]47[C@H]([C@H]2OC(=O)c2ccc(OC)c(OC)c2)C3(C[C@]5(O)[C@H]67)[C@@H]1O | 0.47 |  | 1.2 (≈ 2.43 µM) |
| C=C1[C@@H](O)[C@]23C[C@@H]1[C@@H](OC(=O)c1ccc(OC)c(OC)c1)C[C@H]2[C@@]12C4C3C[C@@H]1[C@@](C)(CC[C@H]2O)CN4CC | 0.97 |  |  |
| C=C1[C@@H](OC(C)=O)[C@]23C[C@@H]1[C@@H](OC(C)=O)C[C@H]2[C@@]12C4C3C[C@@H]1[C@@](C)(CC[C@H]2O)CN4CC | 1.03 |  |  |
| C=C1[C@@H](OC(C)=O)[C@]23C[C@@H]1[C@@H](OC(C)=O)C[C@H]2[C@@]12C4C3C[C@@H]1[C@@](C)(CC[C@H]2OC(C)=O)CN4CC | 1.02 |  | > 5 |
| C=C1[C@H]2C[C@H]3C4N5C[C@]6(C)CCC[C@]47[C@H]([C@H]2OC(=O)c2ccc([N+](=O)[O-])cc2)C3(C[C@]5(O)[C@H]67)[C@@H]1O | 0.22 |  | 1.5 (≈ 3.13 µM) |
| CCN1C[C@]2(COC)[C@H](O)C[C@H](OC)[C@]34C1C([C@H](OC)[C@H]23)[C@]1(OC)[C@H]2[C@@H](OC(=O)c3ccc(OC)cc3)[C@](O)(C[C@H]24)[C@@H](OC)[C@@H]1O [ALJESACONITINE A] | 0.93 |  |  |
| C=C1[C@@H](OC(C)=O)[C@]23C[C@@H]1[C@@H](O)C[C@H]2[C@@]12C4C3C[C@@H]1[C@@]1(C)CC[C@H]2OC1N4CC [DEHYDROLUCIDUSCULINE] | 1.18 |  | > 5 |
| CCN1C[C@]2(C)CC[C@H](OC)[C@@]34C1[C@@]1(OCO[C@@]15C[C@H](OC)[C@H]1C[C@@H]3[C@@H]5[C@H]1O)[C@@H](O)[C@H]24 [DELPHELINE] | 1.1 |  |  |
| CCN1C[C@]2(COC)CC[C@H](OC)[C@]34C1C([C@H](OC)[C@H]23)[C@]1(OC(C)=O)[C@H]2[C@@H](OC(=O)c3ccccc3)[C@](O)(C[C@H]24)[C@@H](OC)[C@@H]1O [DEOXYACONITINE] | 0.99 |  |  |
| CCN1C[C@]2(COC)CC[C@H](OC)[C@]34C1C([C@H](OC)[C@H]23)[C@]1(OC(C)=O)[C@H]2[C@@H](OC(=O)c3ccc(OC)cc3)[C@](O)(C[C@H]24)[C@@H](OC)[C@@H]1O [DEOXYJESACONITINE] | 0.97 |  |  |
| COC[C@]12CN(C)C3C4[C@H](OC)[C@H]1[C@@]3([C@@H](OC)C[C@H]2O)[C@@H]1C[C@@]2(O)[C@H](OC(=O)c3ccccc3)[C@@H]1[C@]4(OC)[C@@H](O)[C@@H]2OC [HOKBUSINE A] | 1.03 |  |  |
| COC[C@@]12CC[C@H](OC)[C@]34C(C([C@H](OC)[C@H]13)[C@]1(OC(C)=O)[C@H]3[C@@H](OC(=O)c5ccccc5)[C@](O)(C[C@H]34)[C@@H](OC)[C@@H]1O)N(C)C2 [HYPACONITINE] | 1.08 |  |  |
| C=C1[C@H]2C[C@H]3C4N5C[C@]6(C)CCC[C@]47[C@H]([C@H]2O)C3(CC5[C@H]67)[C@@H]1O [KOBUSINE] | 0.76 |  | > 5 |
| C=C1[C@H]2C[C@H]3C4N5C[C@]6(C)CCC[C@]47[C@H]([C@H]2O)C3(C[C@]5(O)[C@H]67)[C@@H]1O [PSEUDOKOBUSINE] | 0.84 |  | > 5 |
| CC(=O)O[C@H]1C[C@H]2C3C4C[C@@H]5[C@@]6(C)CC[C@H](OC(C)=O)[C@@]5(C4N(C)C6)[C@@H]3[C@H]1[C@@]1(CO1)[C@H]2O (some centres not stated) [YESOXINE] | 1.01 |  | > 5 |
